Laboratory results reported in PubChem BioAssay AID652011 (Sanford-Burnham Center for Chemical Genomics, 2013).
“And” between values parts separate entries of the source, which are not always exact repeats. Identical values can stand only once.

Molecular target: Hypoxia-inducible factor 1-alpha (Homo sapiens) (UniProt Q16665)
Experiment: HIF-1a and HIF-2a reporter inhibitors, SAR follow-up, cell-based, luminescence, MIAPaCa-2, 786-0, panel (AID 652011)
Conditions: MIAPaCa-2/PANC HIF reporter, luciferase luminescence, desferoxamine, overnight, HIF1a, run 2; at 99 µM (top of the series)
How it was run: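 Probe or stimulus: desferoxamine stimulus; times: overnight seeding and compound exposure, 37 °C, 5% CO2, 10-min detection; signal: One-Glo luciferase luminescence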

Sequence of Hypoxia-inducible factor 1-alpha (Homo sapiens) (Q16665 whole entry, looked up): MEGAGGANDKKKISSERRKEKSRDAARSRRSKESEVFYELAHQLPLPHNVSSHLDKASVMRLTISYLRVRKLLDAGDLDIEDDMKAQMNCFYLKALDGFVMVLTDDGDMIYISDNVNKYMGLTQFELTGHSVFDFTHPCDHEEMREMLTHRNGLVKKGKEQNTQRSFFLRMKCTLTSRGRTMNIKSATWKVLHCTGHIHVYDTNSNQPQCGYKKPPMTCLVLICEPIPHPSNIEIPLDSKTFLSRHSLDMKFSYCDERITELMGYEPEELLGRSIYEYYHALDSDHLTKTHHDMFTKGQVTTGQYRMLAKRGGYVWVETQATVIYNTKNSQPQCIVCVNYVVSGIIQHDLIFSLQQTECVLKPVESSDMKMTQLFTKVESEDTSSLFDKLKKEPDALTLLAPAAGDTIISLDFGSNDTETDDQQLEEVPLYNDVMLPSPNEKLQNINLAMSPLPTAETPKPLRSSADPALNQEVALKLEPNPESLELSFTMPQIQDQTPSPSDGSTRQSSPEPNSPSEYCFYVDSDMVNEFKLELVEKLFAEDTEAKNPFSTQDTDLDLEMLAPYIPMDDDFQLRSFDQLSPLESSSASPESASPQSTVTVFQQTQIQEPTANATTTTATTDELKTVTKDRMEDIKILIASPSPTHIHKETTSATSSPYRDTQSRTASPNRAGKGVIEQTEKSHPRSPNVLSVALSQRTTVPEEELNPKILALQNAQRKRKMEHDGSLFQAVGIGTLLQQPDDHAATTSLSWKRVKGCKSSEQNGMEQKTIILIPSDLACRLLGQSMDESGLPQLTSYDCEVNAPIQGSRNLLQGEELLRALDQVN

SMILES | inhibition
CC(C)(C)c1ccc(-c2noc(CCC(=O)NCC3CCCO3)n2)cc1 (stereo unspecified) | 8.05%
CCc1ccc(-c2noc(CCC(=O)NC3CC3)n2)cc1 | -49.4%
CC(C)(C)c1ccc(-c2noc(CCC(=O)NC3CCCCC3)n2)cc1 | 55.9%
CNC(=O)CCc1nc(-c2ccccc2)no1 | -20.8% and 17.9%
CCNC(=O)CCc1nc(-c2ccccc2C)no1 | -28.2%
CC(C)(C)c1ccc(-c2noc(CCC(=O)Nc3cccnc3)n2)cc1 | 85.6%
COc1ccccc1NC(=O)CCc1nc(-c2ccc(C(C)(C)C)cc2)no1 | 81.3%
CC(C)(C)c1ccc(-c2noc(CCC(=O)N3CCCCC3)n2)cc1 | 103%
C=CCNC(=O)CCc1nc(-c2ccc(C(C)(C)C)cc2)no1 | 34.7%
COC(=O)CCc1nc(-c2ccc(C(C)(C)C)cc2)no1 | 93.8%
CCN(CC)C(=O)CCc1nc(-c2ccc(C(C)(C)C)cc2)no1 | 27.4% and 77.3%
CNC(=O)CCc1nc(-c2ccc(OC)cc2)no1 | -31.5%
CCNC(=O)CCc1nc(-c2ccc(C(C)C)cc2)no1 | -15.6%
CCNC(=O)CCc1nc(-c2cccc(OC)c2)no1 | -31.4%
CCc1ccc(-c2noc(CCC(=O)NC(C)(C)C)n2)cc1 | -0.564%
CC(C)(C)NC(=O)CCc1nc(-c2ccccc2)no1 | -36.5%
CNC(=O)CCc1nc(-c2ccc(F)cc2)no1 | -36.7%
CCNC(=O)CCc1nc(-c2cccc(C)c2)no1 | -31.6%
CCCCc1ccc(-c2noc(CCC(=O)NC(C)(C)C)n2)cc1 | 93%
CCNC(=O)CCc1nc(-c2c(Cl)cccc2Cl)no1 | 28.8%
O=C(O)CCc1nc(-c2ccccc2)no1 | 16.7%
